{"source": "ChEMBL document CHEMBL2203218", "about": "“Evaluation of [(11)C]N-Methyl Lansoprazole as a Radiopharmaceutical for PET Imaging of Tau Neurofibrillary Tangles” (ACS Med Chem Lett, 2012)", "key": {"[1]": {"target": "Microtubule-associated protein tau (Homo sapiens, UniProt P10636)", "sequence (P10636 whole entry)": "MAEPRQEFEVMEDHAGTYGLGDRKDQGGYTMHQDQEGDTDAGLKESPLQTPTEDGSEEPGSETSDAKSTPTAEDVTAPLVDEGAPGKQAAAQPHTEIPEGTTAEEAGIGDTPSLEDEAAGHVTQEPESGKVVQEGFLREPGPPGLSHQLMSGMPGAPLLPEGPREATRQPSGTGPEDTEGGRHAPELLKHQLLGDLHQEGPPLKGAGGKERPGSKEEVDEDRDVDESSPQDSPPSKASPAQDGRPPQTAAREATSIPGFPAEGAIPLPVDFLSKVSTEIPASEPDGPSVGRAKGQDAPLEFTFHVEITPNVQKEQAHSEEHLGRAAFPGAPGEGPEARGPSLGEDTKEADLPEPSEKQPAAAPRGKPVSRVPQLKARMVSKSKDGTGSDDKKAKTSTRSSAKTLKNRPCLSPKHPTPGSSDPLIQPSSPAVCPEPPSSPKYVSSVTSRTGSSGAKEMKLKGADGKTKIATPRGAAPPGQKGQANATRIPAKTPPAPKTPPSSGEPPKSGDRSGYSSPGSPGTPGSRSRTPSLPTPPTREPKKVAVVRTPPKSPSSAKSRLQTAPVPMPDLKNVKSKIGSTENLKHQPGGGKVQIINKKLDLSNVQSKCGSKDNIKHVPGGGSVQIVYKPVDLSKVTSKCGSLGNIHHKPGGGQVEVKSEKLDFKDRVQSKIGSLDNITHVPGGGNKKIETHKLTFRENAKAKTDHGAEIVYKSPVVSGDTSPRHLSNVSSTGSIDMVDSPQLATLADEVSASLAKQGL", "assay": "Binding affinity to heparin induced human Tau 441 at 50 pM to 500 nM after 30 mins"}, "Hippocampus": {"test_system": "Hippocampus", "assay": "Drug uptake in human Tau expressing Sprague-Dawley rat hippocampus at 1 to 10 mCi by autoradiography analysis relative to wild type Sprague-Dawley rat brain", "assay_type": "ADME, tissue-based", "settings": "in vivo; call rule not given here"}, "Brain [2]": {"test_system": "Brain", "assay": "Biodistribution in iv dosed Sprague-Dawley rat brain after 5 to 60 mins by gamma counting", "assay_type": "ADME, organism-based", "settings": "in vivo", "procedure,_shortened": "(§1)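 Tracer reconstituted in ethanolic saline and injected via tail vein into anesthetized Sprague-Dawley rats (three per time point). Rats were allowed to wake, then reanesthetized and sacrificed at 5, 30 and 60 min postinjection for tissue distribution.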"}, "Kidney": {"test_system": "Kidney", "assay": "Biodistribution in iv dosed Sprague-Dawley rat kidney after 5 to 60 mins by gamma counting", "assay_type": "ADME, organism-based", "settings": "in vivo", "procedure,_shortened": "as §1"}, "Brain [3]": {"test_system": "Brain", "assay": "Drug uptake in rhesus monkey brain at 5.4 mCi, iv at 3 mins by MicroPET analysis", "assay_type": "ADME, organism-based, Macaca mulatta", "settings": "in vivo, 0.05 h"}, "[4]": {"assay": "Octanol-water partition coefficient, log P of the compound", "assay_type": "physicochemical"}, "Brain [5]": {"test_system": "Brain", "assay": "Drug uptake in Sprague-Dawley rat brain at 0.95 mCi, iv after 60 mins by MicroPET analysis", "assay_type": "ADME, organism-based", "settings": "in vivo, 1 h"}, "Brain [6]": {"test_system": "Brain", "assay": "Drug uptake in human Tau expressing Sprague-Dawley rat brain at 1 to 10 mCi by autoradiography analysis", "assay_type": "ADME, tissue-based", "settings": "in vivo"}, "Rattus norvegicus": {"test_system": "Rattus norvegicus", "assay": "Metabolic stability in anesthetized iv dosed Sprague-Dawley rat […] and HPLC analysis", "assay_type": "ADME, organism-based", "settings": "in vivo, in the assay text read “5 to 30 mins” for “5 to 60 mins”", "procedure,_shortened": "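Sprague-Dawley rats, anesthetized, received tracer via tail vein (three per time point). They were allowed to wake, then reanesthetized and sacrificed at 5, 15 and 30 min. Blood collected at each time was centrifuged, and the plasma was analyzed by HPLC and radio-TLC for parent and radioactive metabolites.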"}, "Liver": {"test_system": "Liver", "assay": "Biodistribution in iv dosed Sprague-Dawley rat liver after 5 to 60 mins by gamma counting", "assay_type": "ADME, organism-based", "settings": "in vivo", "procedure,_shortened": "as §1"}, "Brain [7]": {"test_system": "Brain", "assay": "Drug uptake in rhesus monkey brain at 5.4 mCi, iv after 3 mins by MicroPET analysis", "assay_type": "ADME, organism-based, Macaca mulatta", "settings": "in vivo, 0.05 h"}, "Cortex": {"test_system": "Cortex", "assay": "Drug uptake in human Tau expressing Sprague-Dawley rat cortex at 1 to 10 mCi by autoradiography analysis relative to wild type Sprague-Dawley rat brain", "assay_type": "ADME, tissue-based", "settings": "in vivo"}, "Brain [8]": {"test_system": "Brain", "assay": "Drug uptake in wild type Sprague-Dawley rat brain at 1 to 10 mCi by autoradiography analysis", "assay_type": "ADME, tissue-based", "settings": "in vivo"}, "[9]": {"assay": "Drug uptake in human globus pallidus using bielschowsky staining by autoradiography analysis", "assay_type": "ADME, tissue-based", "procedure,_shortened": "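PSP patient brain blocks were cut into 20 μm cryostat sections on slides and incubated with tracer for 10 min. Slides were washed, dried and exposed to film for 5 min. The same slides were then stained by modified Bielschowsky staining to locate tau NFTs for colocalization.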"}}, "note": "pKd, pKi: −log10 of the molar value."}
{"smiles": "Cc1c(OCC(F)(F)F)ccnc1C[S+]([O-])c1nc2ccccc2n1C", "note": "(stereo unspecified)", "values": [{"measurement": "Bmax", "setting": "[1]; tested as the 11C-labelled form", "value": 0.214, "unit": "fmol/µg"}]}
{"smiles": "Cc1c(OCC(F)(F)F)ccnc1C[S+]([O-])c1nc2ccccc2[nH]1", "note": "(stereo unspecified) [LANSOPRAZOLE]", "values": [{"measurement": "pKi", "setting": "[1]", "value": 8.60}]}
{"smiles": "Cc1c(OCC(F)(F)F)ccnc1C[S+]([O-])c1nc2ccccc2n1[11CH3]", "note": "(stereo unspecified)", "values": [{"measurement": "Drug uptake", "setting": "Hippocampus", "value": 4, "unit": "%"}, {"measurement": "Drug uptake", "setting": "Brain [2]", "value": "Not Active"}, {"measurement": "Drug uptake", "setting": "Kidney", "value": "Active"}, {"measurement": "Drug uptake", "setting": "Brain [3]", "value": 1600, "unit": "nCi/cc"}, {"measurement": "logP", "setting": "[4]", "value": 2.18}, {"measurement": "Drug uptake", "setting": "Brain [5]", "value": "Not Active"}, {"measurement": "Drug uptake", "setting": "Brain [6]", "value": "Active"}, {"measurement": "Stability", "setting": "Rattus norvegicus", "value": "Unstable"}, {"measurement": "Drug uptake", "setting": "Liver", "value": "Active"}, {"measurement": "Drug uptake", "setting": "Brain [7]", "value": 500, "unit": "nCi/cc"}, {"measurement": "pKd", "setting": "[1]", "value": 9.15}, {"measurement": "Drug uptake", "setting": "Cortex", "value": 12, "unit": "%"}, {"measurement": "Drug uptake", "setting": "Brain [8]", "value": "Active"}, {"measurement": "Drug uptake", "setting": "[9]", "value": "Active"}]}
